The values below come from ChEMBL document CHEMBL1122307, “Mitomycin C and porfiromycin analogues with substituted ethylamines at position 7” (J Med Chem, 1983).

Molecules are shown by their SMILES.

For data set [1], the system named is P388. Briefly: Optimal dose required for antitumor activity against P-388 murine leukemia cells in mice. The format is functional, Mus musculus. A digest of the protocol: (§1)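 P-388 ascites leukemia, 10⁶ cells implanted ip in female CDF₁ mice. Six mice per dose, with 10 saline-injected controls. A six-mouse mitomycin C group was run at each dose in the same experiment. % T/C = median survival time treated/control × 100 at the optimal dose. MED is the lowest dose giving T/C ≥ 125.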

Data set [2] is described as follows: Partition coefficient (logP). It counts as physicochemical. The note with it: octanol/water.
The subject of data set [3] is P388. Briefly: Maximum % T/C with mitomycin C against P-388 murine leukemia cells in mice. The format is functional, Mus musculus. Summed up: as §1
Data set [4] is described as follows: Therapeutic ratio as optimal dose/minimal effective dose. The note with it: mouse, p388; read-out: TR. It counts as ADME.
Data set [5] deals with P388. Briefly: Minimum effective dose required for antitumor activity against P-388 murine leukemia cells. It counts as functional. The note with it: Mus musculus, read-out: MED. A digest of the protocol:
as §1

Data set [6] deals with P388. Briefly: Maximum % T/C against P-388 murine leukemia cells in mice. The format is functional, Mus musculus. Summed up: as §1
The test system of data set [7] is P388. Briefly: Leukopenia % change in WBC at optimal dose on 3rd day. The format is functional, Mus musculus.
Data set [8] deals with L1210. Briefly: Maximum % T/C against L-1210 leukemia cells in mice. The format is functional, Mus musculus. Summed up: (§2)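 L-1210 leukemia in mice, run by the standard NCI protocol with one dose on day 1. % T/C is based on survival. Repeated assays are reported as both values.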
Data set [9] concerns L1210. As to the kind of experiment: Optimal dose required for antitumor activity L-1210 leukemia cells in mice. It counts as functional, Mus musculus. A digest of the protocol: as §2
Data set [10] relates to L1210. As to the kind of experiment: Minimum effective dose required for antitumor activity against L-1210 leukemia cells in mice. The format is functional. The following applies: Mus musculus, read-out: MED. A digest of the protocol:
as §2

As usually defined, the logP is the decadic logarithm of the partition coefficient of the neutral form, usually between octanol and water. Usually T/C stands for the result in the treated group divided by that in the control group, in per cent. As for `COC12[C@@H]3N[C@@H]3CN1C1=C(C(=O)C(NCCc3ccccc3)=C(C)C1=O)[C@@H]2COC(N)=O` (stereo partly specified), the Dose in the data set with P388 [1] was determined as 25.6 mg/kg. Also, the logP in data set [2] was determined as 2.48. The T/C with P388 [3] was found to be 194%. For the same compound, the selectivity ratio in [4] worked out at 16.

`COC12[C@@H]3N[C@@H]3CN1C1=C(C(=O)C(NCCc3ccc(O)c(O)c3)=C(C)C1=O)[C@@H]2COC(N)=O` (stereo partly specified) registered a Dose with P388 [1] of 12.8 mg/kg. Further, the minimal effective dose in the data set with P388 [5] stood at 12.8 mg/kg. Moreover, the T/C is on record as 233% in the data set on P388 [3] and 139% in the data set with P388 [6]. Moreover, the selectivity ratio in data set [4] worked out at 1.

With `COC12[C@@H]3N[C@@H]3CN1C1=C(C(=O)/C(=N/CCO)C(C)=C1O)[C@@H]2COC(N)=O` (stereo partly specified), the Dose with P388 [1] is 25.6 mg/kg. This compound yielded a logP in data set [2] of -0.81. For the same compound, the “Change in WBC” value in the data set on P388 [7] was -38%. The minimal effective dose in the data set on P388 [5] was found to be 1.6 mg/kg. For the same compound, the T/C with P388 [3] and in the data set with P388 [6] was 228% in each case. The selectivity ratio in data set [4] stood at 16.

Compound `COC12[C@@H]3N[C@@H]3CN1C1=C(C(=O)/C(=N/CCF)C(C)=C1O)[C@@H]2COC(N)=O` (stereo partly specified) came in with a Dose in the data set on P388 [1] of 6.4 mg/kg. The compound further showed a logP in data set [2] of 0.18. The minimal effective dose in the data set with P388 [5] stood at 0.4 mg/kg. Besides, the T/C in the data set with P388 [3] is recorded as 268%; in the data set on P388 [6], over 316%. Besides, the selectivity ratio in [4] came out at 16.

As for `COC(C/N=C1/C(=O)C2=C(C(O)=C1C)N1C[C@H]3N[C@H]3C1(OC)[C@H]2COC(N)=O)OC` (stereo partly specified), the figures for the T/C in the data set on L1210 [8], in the data set on P388 [3] and with P388 [6] were 151%, 224% and 200%, respectively. The Dose in the data set on P388 [1] was found to be 6.4 mg/kg; in the data set with L1210 [9], 24 mg/kg. The “Change in WBC” value in the data set with P388 [7] was -44%. In addition, the values for the minimal effective dose in the data set with P388 [5] and in the data set on L1210 [10] were 0.8 mg/kg and 6 mg/kg, respectively. Also, the selectivity ratio in data set [4] was 8.

On to `COC12[C@@H](COC(N)=O)C3=C(C(O)=C(C)/C(=N\CCS)C3=O)N1C[C@@H]1[C@H]2N1C` (stereo partly specified), for which the T/C with L1210 [8] was found to be 129%; with P388 [3], 268%; in the data set with P388 [6], 179%. In addition, the Dose was found to be 25.6 mg/kg with P388 [1] and 48 mg/kg in the data set on L1210 [9]. In addition, the minimal effective dose came to 3.2 mg/kg with P388 [5] and 12 mg/kg in the data set with L1210 [10]. For the same compound, in [4], the selectivity ratio was determined as 8.

On to `COC12[C@@H](COC(N)=O)C3=C(C(=O)C(C)=C(NCCCl)C3=O)N1C[C@@H]1[C@H]2N1C` (stereo partly specified), for which, in the data set on P388 [1], the Dose stood at 51.2 mg/kg. Also, the T/C in the data set on P388 [3] is over 300%. Moreover, the selectivity ratio in [4] was found to be 8.

`COC12[C@@H]3N[C@@H]3CN1C1=C(C(=O)C(NCCCl)=C(C)C1=O)[C@@H]2COC(N)=O` (stereo partly specified) had a Dose in the data set on P388 [1] of 12.8 mg/kg. The same compound showed a logP in data set [2] of 0.74. The “Change in WBC” value in the data set on P388 [7] was -7%. In the data set on P388 [3], this compound yielded a T/C of 245%. The selectivity ratio in data set [4] was found to be 8.

Consider `COC12[C@@H]3N[C@@H]3CN1C1=C(C(=O)/C(=N/CCN3CCOCC3)C(C)=C1O)[C@@H]2COC(N)=O` (stereo partly specified), for which the T/C was 132% with L1210 [8], 211% in the data set with P388 [3] and 150% in the data set with P388 [6]. Besides, the Dose is 25.6 mg/kg with P388 [1] and 96 mg/kg with L1210 [9]. Besides, the minimal effective dose in the data set with P388 [5] was determined as 6.4 mg/kg; in the data set on L1210 [10], 48 mg/kg. In addition, in [4], the selectivity ratio amounted to 4.

In the case of `CCN1CCCC1C/N=C1/C(=O)C2=C(C(O)=C1C)N1C[C@H]3N[C@H]3C1(OC)[C@H]2COC(N)=O` (stereo partly specified), the Dose in the data set on P388 [1] stood at 12.8 mg/kg. Also, the “Change in WBC” value in the data set with P388 [7] is recorded as -29%. Moreover, in the data set on P388 [5], the minimal effective dose worked out at 0.8 mg/kg. The figures for the T/C with P388 [3] and in the data set on P388 [6] were 211% and 217%, respectively. Besides, in data set [4], the selectivity ratio worked out at 16.

On to `CCSCC/N=C1/C(=O)C2=C(C(O)=C1C)N1C[C@@H]3[C@@H](N3C)C1(OC)[C@H]2COC(N)=O` (stereo partly specified), for which the T/C with L1210 [8] amounted to 143%; in the data set on P388 [3] it was 322%; with P388 [6], 200%. Further, the Dose with P388 [1] came to 25 mg/kg; in the data set with L1210 [9], 48 mg/kg. In addition, the minimal effective dose in the data set with P388 [5] was 6.4 mg/kg; in the data set with L1210 [10], 24 mg/kg. In addition, in data set [4], the selectivity ratio is 4.

On to `COC12[C@@H]3N[C@@H]3CN1C1=C(C(=O)/C(=N/CCN3CCCC3)C(C)=C1O)[C@@H]2COC(N)=O` (stereo partly specified), for which the T/C in the data set with L1210 [8] worked out at 125%; with P388 [3], 211%; in the data set on P388 [6], 194%. Moreover, the Dose in the data set with P388 [1] was determined as 12.8 mg/kg; with L1210 [9], 5 mg/kg. In addition, the “Change in WBC” value in the data set with P388 [7] is -64%. Further, the minimal effective dose in the data set with P388 [5] is 0.4 mg/kg; in the data set with L1210 [10] it was 5 mg/kg. Also, the selectivity ratio in [4] amounted to 32.

For the compound `COC12[C@@H]3N[C@@H]3CN1C1=C(C(=O)/C(=N/CCc3ccc(O)cc3)C(C)=C1O)[C@@H]2COC(N)=O` (stereo partly specified), the T/C was 125% in the data set with L1210 [8], 288% in the data set with P388 [3] and 218% in the data set on P388 [6]. The Dose in the data set with P388 [1] came to 25.6 mg/kg; with L1210 [9] it was 48 mg/kg. Further, the values for the minimal effective dose in the data set on P388 [5] and with L1210 [10] were 1.6 mg/kg and 12 mg/kg, respectively. Also, the selectivity ratio in data set [4] stood at 16.

As for `CC/N=C1/C(=O)C2=C(C(O)=C1C)N1C[C@H]3N[C@H]3C1(OC)[C@H]2COC(N)=O` (stereo partly specified), the Dose in the data set with P388 [1] stood at 12.8 mg/kg. In data set [2], this compound registered a logP of 0.35. Also, in the data set with P388 [5], the minimal effective dose worked out at 0.8 mg/kg. Besides, the T/C is 322% with P388 [3] and 250% with P388 [6]. For the same compound, in data set [4], the selectivity ratio was 32.

In turn, `COC12[C@@H]3N[C@@H]3CN1C1=C(C(=O)/C(=N/CCN)C(C)=C1O)[C@@H]2COC(N)=O` (stereo partly specified) returned a Dose in the data set with P388 [1] of 3.3 mg/kg. In data set [2], this compound yielded a log partition coefficient (logP) of -0.84. Further, the minimal effective dose in the data set on P388 [5] worked out at 0.4 mg/kg. Further, the T/C with P388 [3] is given as 156%; in the data set with P388 [6], 178%. Further, in [4], the selectivity ratio was determined as 8.

Turning to `COC12[C@@H]3N[C@@H]3CN1C1=C(C(=O)C(NCCC#N)=C(C)C1=O)[C@@H]2COC(N)=O` (stereo partly specified), the T/C turned out to be 130% in the data set on L1210 [8], 268% in the data set with P388 [3] and 232% with P388 [6]. Also, the Dose in the data set with P388 [1] is 6.4 mg/kg; in the data set on L1210 [9] it was 12 mg/kg. The logP in data set [2] was -0.49. In addition, the “Change in WBC” value in the data set on P388 [7] is listed as -40%. Also, the results for the minimal effective dose in the data set with P388 [5] and in the data set on L1210 [10] were 0.4 mg/kg and 3 mg/kg, respectively. In data set [4], the selectivity ratio turned out to be 16.

Turning to `COC12[C@@H]3N[C@@H]3CN1C1=C(C(=O)C(NCCN(C)C)=C(C)C1=O)[C@@H]2COC(N)=O` (stereo partly specified), the T/C with L1210 [8] is 136%; in the data set on P388 [3], 161%; with P388 [6] it was 233%. Besides, the Dose came out at 12.8 mg/kg with P388 [1] and 12 mg/kg with L1210 [9]. Further, the minimal effective dose with P388 [5] came to 0.4 mg/kg; with L1210 [10], 6 mg/kg. In addition, in data set [4], the selectivity ratio was 32.

Regarding `COC12[C@@H]3N[C@@H]3CN1C1=C(C(=O)C(N[C@@H]3CC3c3ccccc3)=C(C)C1=O)[C@@H]2COC(N)=O` (stereo partly specified), the Dose with P388 [1] was found to be 25.6 mg/kg. Moreover, the minimal effective dose in the data set on P388 [5] is 1.6 mg/kg. Besides, the results for the T/C with P388 [3] and in the data set with P388 [6] were 233% and 200%, respectively. Further, in [4], the selectivity ratio stood at 16.
